Measured values from ChEMBL document CHEMBL3826936, “Alkyne-substituted diminazene as G-quadruplex binders with anticancer activities” (Eur J Med Chem, 2016).

Test system: not listed separately
Test: Binding affinity to 5'-FAM/3'-TAMRA labeled c-MYC 22-mer G-quadruplex DNA (unknown origin) assessed as change in melting temperature at 4 uM after 12 hrs by TR-FRET assay
Settings: not given
How it was run: (§1)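 Dual-labeled FAM/TAMRA oligos diluted to 800 nM in 60 mM potassium cacodylate (pH 7.2), annealed 10 min at 85 °C and cooled to room temperature. Mixed 1:1 with ligand at […] in the same buffer. Equilibrated at least 12 h at 4 °C. ΔT1/2 taken as melting temperature with minus without ligand, in triplicate, averaged.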

| ΔTm [°C] | Compound |
| --- | --- |
| 9.7 | N#Cc1ccc(N/N=N/c2ccc(C(=N)N)cc2)cc1 |
| 6.6 | C#Cc1ccc(N/N=N/c2ccc(C(=N)N)cc2)cc1 |
| 6.2 | N#Cc1cccc(N/N=N/c2ccc(C(=N)N)cc2)c1 |
| 8.8 | N=C(N)c1ccc(/N=N/Nc2cccc(-c3ccccc3)c2)cc1 |
| 7.1 | N=C(N)c1ccc(/N=N/Nc2ccccc2)cc1 |

Test system: not listed separately
Test: Binding affinity to 5'-FAM/3'-TAMRA labeled F21T 21-mer G-quadruplex DNA (unknown origin) assessed as change in melting temperature at 4 uM after 12 hrs by TR-FRET assay
Settings: not given
How it was run: as §1

| ΔTm [°C] | Compound |
| --- | --- |
| 5.1 | N#Cc1ccc(N/N=N/c2ccc(C(=N)N)cc2)cc1 |
| < 5 | C#Cc1ccc(N/N=N/c2ccc(C(=N)N)cc2)cc1 |
| < 5 | N#Cc1cccc(N/N=N/c2ccc(C(=N)N)cc2)c1 |
| < 5 | N=C(N)c1ccc(/N=N/Nc2cccc(-c3ccccc3)c2)cc1 |
| < 5 | N=C(N)c1ccc(/N=N/Nc2ccccc2)cc1 |

Test system: not listed separately
Test: Binding affinity to 5'-FAM/3'-TAMRA labeled c-kit2 26-mer G-quadruplex DNA (unknown origin) assessed as change in melting temperature at 4 uM after 12 hrs by TR-FRET assay
Settings: not given
How it was run: as §1

| ΔTm [°C] | Compound |
| --- | --- |
| 5.3 | N#Cc1ccc(N/N=N/c2ccc(C(=N)N)cc2)cc1 |
| 5.3 | C#Cc1ccc(N/N=N/c2ccc(C(=N)N)cc2)cc1 |
| 6.22 | N#Cc1cccc(N/N=N/c2ccc(C(=N)N)cc2)c1 |
| 5.48 | N=C(N)c1ccc(/N=N/Nc2cccc(-c3ccccc3)c2)cc1 |
| 6.4 | N=C(N)c1ccc(/N=N/Nc2ccccc2)cc1 |

Test system: not listed separately
Test: Binding affinity to 5'-FAM/3'-TAMRA labeled k-RAS21R 21-mer G-quadruplex DNA (unknown origin) assessed as change in melting temperature at 4 uM after 12 hrs by TR-FRET assay
Settings: not given
How it was run: as §1

| ΔTm [°C] | Compound |
| --- | --- |
| 8.2 | N#Cc1ccc(N/N=N/c2ccc(C(=N)N)cc2)cc1 |
| 4.2 | C#Cc1ccc(N/N=N/c2ccc(C(=N)N)cc2)cc1 |
| 2.2 | N#Cc1cccc(N/N=N/c2ccc(C(=N)N)cc2)c1 |
| 15 | N=C(N)c1ccc(/N=N/Nc2cccc(-c3ccccc3)c2)cc1 |
| 6.4 | N=C(N)c1ccc(/N=N/Nc2ccccc2)cc1 |

Test system: not listed separately
Test: Binding affinity to 5'-FAM/3'-TAMRA labeled 26-mer duplex DNA (unknown origin) assessed as change in melting temperature at 4 uM after 12 hrs by TR-FRET assay
Settings: not given

| ΔTm [°C] | Compound |
| --- | --- |
| < 5 | N#Cc1ccc(N/N=N/c2ccc(C(=N)N)cc2)cc1 |
| < 5 | C#Cc1ccc(N/N=N/c2ccc(C(=N)N)cc2)cc1 |
| < 5 | N#Cc1cccc(N/N=N/c2ccc(C(=N)N)cc2)c1 |
| < 5 | N=C(N)c1ccc(/N=N/Nc2cccc(-c3ccccc3)c2)cc1 |
| < 5 | N=C(N)c1ccc(/N=N/Nc2ccccc2)cc1 |

Test system: not listed separately
Test: Antiproliferative activity against human OVCAR3 cells after 72 hrs by WST-1 assay
Format: functional
Settings: OVCAR-3, 72 h
How it was run: (§2)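 Cells seeded in 96-well plates the afternoon before treatment, at numbers keeping them in log-phase growth; about 18 h later, compounds semi-serially diluted in DMSO then growth medium and added. Incubation 72 h, then WST-1 added and plates read after 4 more hours at 37 °C. GI50 derived from curve fits; viability expressed relative to DMSO control.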

| Compound | GI50 [µM] |
| --- | --- |
| C#Cc1ccc(N/N=N/c2ccc(C(=N)N)cc2)cc1 | 11.8 |
| C[n+]1ccc(-c2c3nc(c(-c4cc[n+](C)cc4)c4ccc([nH]4)c(-c4cc[n+](C)cc4)c4nc(c(-c5cc[n+](C)cc5)c5ccc2[nH]5)C=C4)C=C3)cc1 | 14.6 |

Test system: not listed separately
Test: Antiproliferative activity against human PC3 cells after 72 hrs by WST-1 assay
Format: functional
Settings: PC-3, 72 h
How it was run: as §2

| Compound | GI50 [µM] |
| --- | --- |
| C#Cc1ccc(N/N=N/c2ccc(C(=N)N)cc2)cc1 | 22.5 |
| C[n+]1ccc(-c2c3nc(c(-c4cc[n+](C)cc4)c4ccc([nH]4)c(-c4cc[n+](C)cc4)c4nc(c(-c5cc[n+](C)cc5)c5ccc2[nH]5)C=C4)C=C3)cc1 | 14 |

Test system: MDA-MB-231
Test: Antiproliferative activity against human MDA-MB-231 cells after 72 hrs by WST-1 assay
Format: functional
Settings: MDA-MB-231, 72 h
How it was run: as §2

| Compound | GI50 [µM] |
| --- | --- |
| C#Cc1ccc(N/N=N/c2ccc(C(=N)N)cc2)cc1 | 30.2 |
| C[n+]1ccc(-c2c3nc(c(-c4cc[n+](C)cc4)c4ccc([nH]4)c(-c4cc[n+](C)cc4)c4nc(c(-c5cc[n+](C)cc5)c5ccc2[nH]5)C=C4)C=C3)cc1 | 14.3 |

Test system: not listed separately
Test: Antiproliferative activity against human bone marrow cells after 72 hrs by WST-1 assay
Format: cell-based, Bone marrow cell
Settings: not given
How it was run: (§3)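 Cells seeded the afternoon before treatment at densities giving log-phase growth; about 18 h later compounds, semi-serially diluted in DMSO then growth medium, were added. After 72 h WST-1 was added, with a further 4 h at 37 °C before plate reading. GI50 values were calculated from the curves. NBM was grown in RPMI; MCR5A was handled per ATCC.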

| Compound | GI50 at 72 h [µM] |
| --- | --- |
| C[n+]1ccc(-c2c3nc(c(-c4cc[n+](C)cc4)c4ccc([nH]4)c(-c4cc[n+](C)cc4)c4nc(c(-c5cc[n+](C)cc5)c5ccc2[nH]5)C=C4)C=C3)cc1 | 16.8 |

Test system: not listed separately
Test: Antiproliferative activity against human MCR5A cells after 72 hrs by WST-1 assay
Format: cell-based
Settings: not given
How it was run: as §3

| Compound | GI50 at 72 h [µM] |
| --- | --- |
| C[n+]1ccc(-c2c3nc(c(-c4cc[n+](C)cc4)c4ccc([nH]4)c(-c4cc[n+](C)cc4)c4nc(c(-c5cc[n+](C)cc5)c5ccc2[nH]5)C=C4)C=C3)cc1 | 15.2 |

Test system: not listed separately
Test: Antiproliferative activity against human OVCAR3 cells assessed as cell viability at 20 uM after 72 hrs by WST-1 assay relative to control
Format: functional
Settings: OVCAR-3, 72 h, read-out: Activity
How it was run: as §2

| Compound | viability at 20 µM [%] |
| --- | --- |
| N#Cc1ccc(N/N=N/c2ccc(C(=N)N)cc2)cc1 | ≥ 75 |
| Nc1cccc(C#Cc2ccc(F)cc2)c1 | ≥ 75 |
| N=C(N)c1ccc(N)cc1 | ≥ 75 |
| N#Cc1cccc(N/N=N/c2ccc(C(=N)N)cc2)c1 | ≥ 75 |
| N=C(N)c1ccc(/N=N/Nc2cccc(-c3ccccc3)c2)cc1 | ≥ 75 |
| N=C(N)c1ccc(/N=N/Nc2ccccc2)cc1 | ≥ 75 |

Test system: not listed separately
Test: Antiproliferative activity against human PC3 cells assessed as cell viability at 20 uM after 72 hrs by WST-1 assay relative to control
Format: functional
Settings: PC-3, 72 h, read-out: Activity
How it was run: as §2

| Compound | viability at 20 µM [%] |
| --- | --- |
| N#Cc1ccc(N/N=N/c2ccc(C(=N)N)cc2)cc1 | ≥ 75 |
| Nc1cccc(C#Cc2ccc(F)cc2)c1 | ≥ 75 |
| N=C(N)c1ccc(N)cc1 | ≥ 75 |
| N#Cc1cccc(N/N=N/c2ccc(C(=N)N)cc2)c1 | ≥ 75 |
| N=C(N)c1ccc(/N=N/Nc2cccc(-c3ccccc3)c2)cc1 | ≥ 75 |
| N=C(N)c1ccc(/N=N/Nc2ccccc2)cc1 | ≥ 75 |

Test system: MDA-MB-231
Test: Antiproliferative activity against human MDA-MB-231 cells assessed as cell viability at 20 uM after 72 hrs by WST-1 assay relative to control
Format: functional
Settings: MDA-MB-231, 72 h, read-out: Activity
How it was run: as §2

| Compound | viability at 20 µM [%] |
| --- | --- |
| N#Cc1ccc(N/N=N/c2ccc(C(=N)N)cc2)cc1 | ≥ 75 |
| Nc1cccc(C#Cc2ccc(F)cc2)c1 | ≥ 75 |
| N=C(N)c1ccc(N)cc1 | ≥ 75 |
| N#Cc1cccc(N/N=N/c2ccc(C(=N)N)cc2)c1 | ≥ 75 |
| N=C(N)c1ccc(/N=N/Nc2cccc(-c3ccccc3)c2)cc1 | ≥ 75 |
| N=C(N)c1ccc(/N=N/Nc2ccccc2)cc1 | ≥ 75 |
